Measured values published in ChEMBL document CHEMBL3877325, “Novel salicylanilides from 4,5-dihalogenated salicylic acids: Synthesis, antimicrobial activity and cytotoxicity” (Bioorg Med Chem, 2017).
Converted amounts (≈) assume the structure as drawn.

Columns and labels:
Assay type in all cases: functional
[1] = tested on: Mycobacterium tuberculosis; experiment: Antimycobacterial activity against multidrug resistant Mycobacterium tuberculosis 242/2015 after 14 days by micromethod; details: 242/2015, 336 h
Summary of the method: (§1)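 Multidrug-resistant M. tuberculosis strains, each inoculated at 10^-3 dilution; 234/2005 is resistant to INH, RIF, rifabutin, streptomycin, ethambutol and ofloxacin. MIC determined by micromethod in Šula's semisynthetic medium at 37 °C after 14 and 21 days. Compounds added from DMSO at 0.5–500 µM.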

[2] = tested on: Mycobacterium tuberculosis; experiment: Antimycobacterial activity against multidrug resistant Mycobacterium tuberculosis Praha 1 after 21 days by micromethod; details: Praha 1, 504 h; summary of the method: as §1
[3] = tested on: Mycobacterium tuberculosis; experiment: Antimycobacterial activity against multidrug resistant Mycobacterium tuberculosis 9449/2007 after 21 days by micromethod; details: 9449/2007, 504 h; summary of the method: as §1
[4] = tested on: Mycobacterium tuberculosis; experiment: Antimycobacterial activity against multidrug resistant Mycobacterium tuberculosis 9449/2007 after 14 days by micromethod; details: 9449/2007, 336 h; summary of the method: as §1
[5] = tested on: Mycobacterium tuberculosis; experiment: Antimycobacterial activity against multidrug resistant Mycobacterium tuberculosis 234/2005 after 21 days by micromethod; details: 234/2005, 504 h; summary of the method: as §1
[6] = tested on: Mycobacterium tuberculosis; experiment: Antimycobacterial activity against multidrug resistant Mycobacterium tuberculosis Praha 4 after 21 days by micromethod; details: Praha 4, 504 h; summary of the method: as §1
[7] = tested on: Mycobacterium tuberculosis; experiment: Antimycobacterial activity against extensively drug resistant Mycobacterium tuberculosis Praha 131 after 14 days by micromethod; details: Praha 131, 336 h
Summary of the method: (§2)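 MIC micromethod in Šula's semisynthetic medium at 37 °C, read after 14 and 21 days. Compounds added as DMSO solutions at 500 down to 0.5 µM (twofold-type series: 500, 250, 125, 62.5, 32, 16, 8, 4, 2, 1, 0.5 µM). Isoniazid standard given in sterile water.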

[8] = tested on: Mycobacterium tuberculosis; experiment: Antimycobacterial activity against multidrug resistant Mycobacterium tuberculosis Praha 4 after 14 days by micromethod; details: Praha 4, 336 h; summary of the method: as §1
[9] = tested on: Mycobacterium tuberculosis; experiment: Antimycobacterial activity against extensively drug resistant Mycobacterium tuberculosis Praha 131 after 21 days by micromethod; details: Praha 131, 504 h; summary of the method: as §2
[10] = tested on: Mycobacterium tuberculosis; experiment: Antimycobacterial activity against multidrug resistant Mycobacterium tuberculosis Praha 1 after 14 days by micromethod; details: Praha 1, 336 h; summary of the method: as §1
[11] = tested on: Mycobacterium tuberculosis; experiment: Antimycobacterial activity against multidrug resistant Mycobacterium tuberculosis 242/2015 after 21 days by micromethod; details: 242/2015, 504 h; summary of the method: as §1
[12] = tested on: Mycobacterium tuberculosis; experiment: Antimycobacterial activity against multidrug resistant Mycobacterium tuberculosis 234/2005 after 14 days by micromethod; details: 234/2005, 336 h; summary of the method: as §1

SMILES | MIC [1] [µM] | MIC [2] [µM] | MIC [3] [µM] | MIC [4] [µM] | MIC [5] [µM] | MIC [6] [µM] | MIC [7] [µM] | MIC [8] [µM] | MIC [9] [µM] | MIC [10] [µM] | MIC [11] [µM] | MIC [12] [µM]
O=C(Nc1ccc(C(F)(F)F)cc1)c1ccc(Cl)cc1O | 1 (≈ 0.316 µg/mL) | 1 (≈ 0.316 µg/mL) | 1 (≈ 0.316 µg/mL) | 2 (≈ 0.631 µg/mL) | 2 (≈ 0.631 µg/mL) | 2 (≈ 0.631 µg/mL) | 2 (≈ 0.631 µg/mL) | 1 (≈ 0.316 µg/mL) | 2 (≈ 0.631 µg/mL) | 1 (≈ 0.316 µg/mL) | 1 (≈ 0.316 µg/mL) | 2 (≈ 0.631 µg/mL)
O=C(Nc1ccc(C(F)(F)F)cc1)c1cc(Cl)ccc1O | 0.5 (≈ 0.158 µg/mL) | 0.5 (≈ 0.158 µg/mL) | 0.5 (≈ 0.158 µg/mL) | 0.5 (≈ 0.158 µg/mL) | 0.5 (≈ 0.158 µg/mL) | 0.5 (≈ 0.158 µg/mL) | 0.5 (≈ 0.158 µg/mL) | 0.5 (≈ 0.158 µg/mL) | 0.5 (≈ 0.158 µg/mL) | 0.5 (≈ 0.158 µg/mL) | 0.5 (≈ 0.158 µg/mL) | 0.5 (≈ 0.158 µg/mL)
O=C(Nc1ccc(C(F)(F)F)cc1)c1cc(Br)ccc1O | 1 (≈ 0.36 µg/mL) | 1 (≈ 0.36 µg/mL) | 1 (≈ 0.36 µg/mL) | 2 (≈ 0.72 µg/mL) | 4 (≈ 1.44 µg/mL) | 4 (≈ 1.44 µg/mL) | 2 (≈ 0.72 µg/mL) | 2 (≈ 0.72 µg/mL) | 4 (≈ 1.44 µg/mL) | 1 (≈ 0.36 µg/mL) | 2 (≈ 0.72 µg/mL) | 2 (≈ 0.72 µg/mL)
O=C(Nc1ccc(C(F)(F)F)cc1)c1ccc(Br)cc1O | 1 (≈ 0.36 µg/mL) | 1 (≈ 0.36 µg/mL) | 1 (≈ 0.36 µg/mL) | 1 (≈ 0.36 µg/mL) | 2 (≈ 0.72 µg/mL) | 2 (≈ 0.72 µg/mL) | 1 (≈ 0.36 µg/mL) | 1 (≈ 0.36 µg/mL) | 1 (≈ 0.36 µg/mL) | 1 (≈ 0.36 µg/mL) | 1 (≈ 0.36 µg/mL) | 1 (≈ 0.36 µg/mL)
O=C(Nc1ccc(C(F)(F)F)cc1)c1cc(Br)c(Br)cc1O | 1 (≈ 0.439 µg/mL) | 1 (≈ 0.439 µg/mL) | 1 (≈ 0.439 µg/mL) | 2 (≈ 0.878 µg/mL) | 2 (≈ 0.878 µg/mL) | 2 (≈ 0.878 µg/mL) | 2 (≈ 0.878 µg/mL) | 2 (≈ 0.878 µg/mL) | 2 (≈ 0.878 µg/mL) | 1 (≈ 0.439 µg/mL) | 2 (≈ 0.878 µg/mL) | 2 (≈ 0.878 µg/mL)
O=C(Nc1ccc(C(F)(F)F)cc1)c1cc(Br)c(Cl)cc1O | 2 (≈ 0.789 µg/mL) | 2 (≈ 0.789 µg/mL) | 2 (≈ 0.789 µg/mL) | 2 (≈ 0.789 µg/mL) | 2 (≈ 0.789 µg/mL) | 2 (≈ 0.789 µg/mL) | 2 (≈ 0.789 µg/mL) | 2 (≈ 0.789 µg/mL) | 2 (≈ 0.789 µg/mL) | 2 (≈ 0.789 µg/mL) | 2 (≈ 0.789 µg/mL) | 2 (≈ 0.789 µg/mL)
O=C(Nc1ccc(C(F)(F)F)cc1)c1cc(Cl)c(Cl)cc1O | 1 (≈ 0.35 µg/mL) | 1 (≈ 0.35 µg/mL) | 1 (≈ 0.35 µg/mL) | 2 (≈ 0.7 µg/mL) | 2 (≈ 0.7 µg/mL) | 2 (≈ 0.7 µg/mL) | 1 (≈ 0.35 µg/mL) | 1 (≈ 0.35 µg/mL) | 2 (≈ 0.7 µg/mL) | 1 (≈ 0.35 µg/mL) | 1 (≈ 0.35 µg/mL) | 1 (≈ 0.35 µg/mL)
O=C(Nc1ccc(C(F)(F)F)cc1)c1cc(Cl)c(Br)cc1O | 2 (≈ 0.789 µg/mL) | 2 (≈ 0.789 µg/mL) | 2 (≈ 0.789 µg/mL) | 2 (≈ 0.789 µg/mL) | 2 (≈ 0.789 µg/mL) | 4 (≈ 1.58 µg/mL) | 2 (≈ 0.789 µg/mL) | 2 (≈ 0.789 µg/mL) | 2 (≈ 0.789 µg/mL) | 2 (≈ 0.789 µg/mL) | 2 (≈ 0.789 µg/mL) | 2 (≈ 0.789 µg/mL)
NNC(=O)c1ccncc1 [ISONIAZID] | 16 (≈ 2.19 µg/mL) | 16 (≈ 2.19 µg/mL) | 16 (≈ 2.19 µg/mL) | 16 (≈ 2.19 µg/mL) | 32 (≈ 4.39 µg/mL) | 16 (≈ 2.19 µg/mL) | 16 (≈ 2.19 µg/mL) | 16 (≈ 2.19 µg/mL) | 16 (≈ 2.19 µg/mL) | 16 (≈ 2.19 µg/mL) | 16 (≈ 2.19 µg/mL) | 16 (≈ 2.19 µg/mL)
